FN deposit inh – fibronectin deposition inhibition. AH1F fibroblasts, Alexa488-fibronectin deposition fluorescence, overnight. inhibition, % at 12.6 µM. 0.086% of 350,000 active. AID 743247;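 active means mean inhibition across replicates of 30% or more, regardless of how many single replicates reach that level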
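Assay system: AH1F fibroblasts assembling fluorescent fibronectin matrix; Amount: 10000 AH1F cells per well; Buffer or medium: DMEM, 2% serum; Probe or stimulus: Alexa488-fibronectin, 24 nM final in well; Doses: single compound dose, delivered by pin transfer; Incubation: 1 h adhesion, overnight exposure; Measured by: fluorescence 485/525 nm; Read-out: fibronectin deposition inhibition.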
PGC1a acetyl inh – lowers PGC1a acetylation signal in U2OS cells; AlphaScreen anti-acetyl-lysine; with virally co-expressed GCN5 acetyltransferase; inhibition, % at 15.6 µM; 0.17% of 350,000 active;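 active means every replicate shows inhibition of at least 40%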
FGF22 binding – binders of recombinant human FGF22 by thermal shift; SYPRO orange fluorescence; percent of sucrose octasulfate shift, DMSO zero; activity (Tm shift, normalised), % at 9.99 µM; 1.5% of 340,000 active; AID 651658;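 active means mean Tm shift, scaled 0 neutral to 100 positive control, at about 1.3% or above, every replicate too, limit read from the data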
Target sequence (Q9HCT0 whole entry, looked up): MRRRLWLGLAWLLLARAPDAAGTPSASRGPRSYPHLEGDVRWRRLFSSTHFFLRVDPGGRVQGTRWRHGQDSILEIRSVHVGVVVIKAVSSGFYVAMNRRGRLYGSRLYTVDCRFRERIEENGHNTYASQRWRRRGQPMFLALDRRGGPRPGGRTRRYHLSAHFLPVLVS
ERAP1 HTS inh – ERAP1 (human) enzyme inhibition. Q9NZ08. 0.15% of 340,000 active. AID 652197. inhibition, % at 10.7 µM. recombinant ERAP1, Leu-AMC fluorescence, 60 min;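 active means mean replicate inhibition of at least 30%, or all replicates individually reaching that 30% level; inactive means mean below 30% and not every replicate reaching it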
SIRT5 block – inhibitors of human sirtuin-5 desuccinylase | Q9NXA8 | Purified SirT5, succinyl-peptide AMC, trypsin-coupled fluorescence | inhibition, % at 15 µM | 1.1% of 330,000 active | AID 652115; in the data active means inhibition above about 15%
Target sequence (Q9NXA8 whole entry, looked up): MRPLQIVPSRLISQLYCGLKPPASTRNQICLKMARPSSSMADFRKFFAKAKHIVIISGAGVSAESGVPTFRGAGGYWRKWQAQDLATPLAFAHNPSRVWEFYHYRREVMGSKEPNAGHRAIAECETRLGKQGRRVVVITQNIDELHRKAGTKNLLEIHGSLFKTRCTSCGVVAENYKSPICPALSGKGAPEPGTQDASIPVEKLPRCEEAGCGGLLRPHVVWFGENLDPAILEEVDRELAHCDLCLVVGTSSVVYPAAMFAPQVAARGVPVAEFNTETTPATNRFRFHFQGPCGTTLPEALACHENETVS
Hits are given with their value; 0 = inactive; - = no result given. Only some compounds are listed: those with a hit (about 2.2% of all), similar ones and a draw of the others.

SMILES | FN deposit inh | PGC1a acetyl inh | FGF22 binding | ERAP1 HTS inh | SIRT5 block
O=C(C[C@H]1C[C@H]2c3cc(NC(=O)c4ccc5c(c4)OCO5)ccc3O[C@H]2[C@@H](CO)O1)NCc1ccc(Oc2ccccc2)cc1 | 0 | 0 | 0 | 0 | 0
O=S(=O)(c1ccc(F)cc1)N1CCCCN2[C@H](CO)[C@H](c3ccc(C#CC4CCCC4)cc3)[C@H]2C1 | - | 0 | 0 | 0 | 22
CN(C)CC(=O)N[C@@H]1C[C@@H]2O[C@H](CO)CC[C@@H]2O[C@@H]1CCc1ccc(C2=CCCCC2)cc1 | - | 0 | - | - | 0
COc1ccccc1-c1ccc([C@H]2[C@@H](CO)N(C(C)=O)C23CN(C(C)=O)C3)cc1 | - | 0 | - | 0 | 0
COc1cnn(-c2ccc(C)cc2)c(=O)c1SCc1ccccc1 | - | 0 | - | - | -
CCOC(=O)/C(=C\C=C\N1CCOCC1)C(C)=O | 0 | - | 0 | 0 | 15.8
CC(C)CC#Cc1cnc2c(c1)C(=O)N([C@H](C)CO)C[C@H](C)[C@@H](CN(C)Cc1ccccc1F)O2 | 0 | 0 | 0 | 0 | 0
CSS(=O)(=O)c1cccc2cccnc12 | 0 | 0 | 0 | 85 | 0
CCOc1cc(/C=N/NC(=O)C(=O)NC2CC2)cc(Br)c1O | 0 | 0 | 0 | 0 | 0
CC(C)NC(=O)Nc1ccc2c(c1)C(=O)N([C@@H](C)CO)C[C@@H](C)[C@@H](CN(C)C(=O)c1ccccc1)OCCCC[C@H](C)O2 | - | 0 | - | - | -
COc1ccc(NC(=O)Nc2ccc3c(c2)C(=O)N([C@@H](C)CO)C[C@@H](C)[C@@H](CN(C)S(=O)(=O)c2ccc(C)cc2)O3)cc1 | - | 0 | 0 | 0 | 19
COC(=O)c1cc2c(n(Cc3ccccc3)c1=O)CCCC2=O | 0 | - | 43 | 0 | -
C[C@@H]1CN([C@@H](C)CO)C(=O)c2cc(-c3cccc(C#N)c3)cnc2O[C@@H]1CN(C)C(=O)C1CC1 | - | 0 | 0 | 0 | 0
O=c1[nH]c2nc(Cl)nc(Cl)c2[nH]1 | 0 | 74 | 0 | 0 | -
O=C(CCC1CCCN(C(=O)c2ccoc2)C1)NCc1ccc(F)c(F)c1 (stereo not given) | - | 0 | 0 | 0 | 0
CN(Cc1ccccc1)C(=O)COC(=O)c1cncc(Br)c1 | 0 | - | 0 | 0 | 17
O=C(CSc1nnc(NC(=O)c2ccco2)s1)Nc1cccc(F)c1 | 0 | 0 | 0 | 0 | 22
CCCn1c(SCC(=O)N2CCCC(C)C2)nnc1-c1ccccn1 (stereo not given) | 0 | - | 0 | 0 | 24.5
O=C(N/C(=C\c1cccnc1)C(=O)N1CCOCC1)c1cccc(Br)c1 | 0 | - | - | - | -
O=[N+]([O-])c1cc(C(F)(F)F)ccc1N1CCN(CCO)CC1 | 0 | - | 43 | 0 | 0
O=C(Nc1ccc2snnc2c1)N1CCN(c2ccccc2)CC1 | 0 | 0 | - | - | -
Cc1ccc(OCc2ccc(Br)cc2)c([N+](=O)[O-])n1 | 0 | - | 45 | 0 | 0
CCCNC(=O)N1CC2(CN(C(=O)CC)C2)c2c(n(C)c3cc(OC)ccc23)[C@@H]1CO | - | - | 0 | 0 | 0
O=C(C[C@@H]1CC[C@H]2[C@@H](COC[C@@H](O)CN2C(=O)Nc2ccc(Cl)c(Cl)c2)O1)NCc1ccc(Cl)c(Cl)c1 | 0 | 0 | 0 | 0 | 15.5
COCC(=O)N1[C@@H]2Cn3c(ccc(/C=C/c4ccccc4)c3=O)[C@H]1[C@@H](C(=O)N1CCOCC1)[C@@H]2CO | 0 | - | 0 | 128 | 0
NCCNC(=O)c1c(O)c2cccc3c2n(c1=O)CCC3 | 0 | 0 | 0 | 31 | 0
Cc1ccc(S(=O)(=O)N(C)C[C@@H]2OCCCC[C@@H](C)Oc3ccc(NS(=O)(=O)c4ccccc4)cc3C(=O)N([C@@H](C)CO)C[C@@H]2C)cc1 | 0 | 0 | 0 | 0 | 21
O=C(Nc1cc(Cl)cc(Cl)c1)N[C@H]1CC[C@H](CCNS(=O)(=O)c2cccc(F)c2)O[C@H]1CO | 0 | 0 | 0 | 0 | 0
CCCc1cc(C(=O)OC)c(NC(=O)CCC(=O)O)s1 | 33.1 | 0 | 43.2 | 0 | 0
